Measurements of several laboratories.
Lines come from different studies, so protocols differ.
Target: Serine/threonine-protein kinase 3 (STK3, Homo sapiens, UniProt Q13188)
Residues used in one study (Q13188 1-491): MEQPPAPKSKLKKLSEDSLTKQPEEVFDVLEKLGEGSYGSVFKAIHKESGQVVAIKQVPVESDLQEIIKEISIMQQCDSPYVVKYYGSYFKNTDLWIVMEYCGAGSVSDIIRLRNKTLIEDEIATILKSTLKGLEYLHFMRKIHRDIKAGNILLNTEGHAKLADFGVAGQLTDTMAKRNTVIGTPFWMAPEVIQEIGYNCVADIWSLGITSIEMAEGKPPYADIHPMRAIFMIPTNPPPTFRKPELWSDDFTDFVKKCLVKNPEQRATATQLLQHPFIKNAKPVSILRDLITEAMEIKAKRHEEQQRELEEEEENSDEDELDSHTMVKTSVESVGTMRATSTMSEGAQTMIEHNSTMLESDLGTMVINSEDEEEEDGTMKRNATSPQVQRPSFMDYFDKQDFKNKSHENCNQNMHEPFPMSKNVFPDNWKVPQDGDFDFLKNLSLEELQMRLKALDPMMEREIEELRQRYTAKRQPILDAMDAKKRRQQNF

C#Cc1cc(-c2cc(Nc3nc(N[C@@H](C)c4ccc(F)cn4)ncc3Cl)n[nH]2)ccc1C=O  inhibition (enzyme activity; inhibitor; 0.2 µM): 29.9%
CCCCC(=O)Nc1ccc(-c2ccc3ncn(CCC)c(=O)c3c2)cn1  remaining binding (binding; competition with immobilised ligand; 0.5 µM): 73%
CO[C@@H]1[C@H](N(C)C(=O)c2ccccc2)C[C@H]2O[C@]1(C)n1c3ccccc3c3c4c(c5c6ccccc6n2c5c31)C(=O)NC4  inhibition (enzyme activity; inhibitor; 1 µM): 100%
Cc1cc(O)c(-c2ccc([C@@H](C)CN(C)C)cc2)c2c1[nH]c(=O)c1sccc12  inhibition (enzyme activity; inhibitor; 0.1 µM): 9.39%
COc1ccc2oc(-c3ccc4nc(N)oc4c3)c/c(=N\c3ccccc3NC(=O)CCN)c2c1  remaining binding (binding; 1 µM): 79%
CN1CCN(C(=O)c2ccc(NC(=O)Nc3ccc(N(C)c4ccnc(Nc5ccc(CS(C)(=O)=O)cc5)n4)cc3)cc2)CC1  remaining binding (binding; 1 µM): 16%
CC#CC(=O)N1CCC[C@H]1c1nc(-c2ccc(C(=O)Nc3ccccn3)cc2)c2c(N)nccn12  inhibition (enzyme activity; inhibitor; 1 µM): 19%
Cc1ccc(NC(=O)c2ccnc(C(F)(F)F)c2)cc1-c1cc(OCCO)nc(N2CCOCC2)c1  remaining binding (binding; 1 µM): 79%
CC(C)S(=O)(=O)c1ccc2nccc(Nc3ccc4sc(C5CCCC5)nc4c3)c2c1  activity vs control (enzyme activity; inhibitor; 1 µM): 103%
